Test results from ChEMBL document CHEMBL2163326, “Investigations on the 1-(2-biphenyl)piperazine motif: identification of new potent and selective ligands for the serotonin(7) (5-HT(7)) receptor with agonist or antagonist action in vitro or ex vivo” (J Med Chem, 2012).
Calls of active or inactive are those of the source. The calls are words filed in the database; no cut-off is given here.

Experiments:
[1] = target: T1, 5-hydroxytryptamine receptor 7 (Homo sapiens, UniProt P34969); assay: Displacement of [3H]-5-CT from human cloned 5HT7 receptor
[2] = target: T2, 5-hydroxytryptamine receptor 1A (Homo sapiens, UniProt P08908); assay: Displacement of [3H]-8-OH-DPAT from human cloned 5HT1A receptor
T2 sequence (P08908 whole entry): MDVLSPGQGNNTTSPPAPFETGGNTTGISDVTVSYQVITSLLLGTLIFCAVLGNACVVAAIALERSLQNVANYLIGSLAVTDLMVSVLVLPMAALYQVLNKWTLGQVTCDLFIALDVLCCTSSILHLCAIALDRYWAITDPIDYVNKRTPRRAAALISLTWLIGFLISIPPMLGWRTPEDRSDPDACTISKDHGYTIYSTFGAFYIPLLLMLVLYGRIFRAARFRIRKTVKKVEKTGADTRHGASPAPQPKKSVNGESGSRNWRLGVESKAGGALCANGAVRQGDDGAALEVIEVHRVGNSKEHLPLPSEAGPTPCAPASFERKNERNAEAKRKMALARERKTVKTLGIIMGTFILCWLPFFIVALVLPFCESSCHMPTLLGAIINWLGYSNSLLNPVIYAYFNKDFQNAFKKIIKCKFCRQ

[3] = target: Adrenergic receptor alpha-1 (Rattus norvegicus) (UniProt P15823+P23944+P43140); assay: Displacement of [3H]prazoin from rat cerebral cortex adrenergic alpha1 receptor at 100 nM; format: tissue-based
Procedure, shortened: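 [3H]prazosin displacement was measured on rat cerebral cortex membranes, using one test concentration of 100 nM. Values are the mean of two independent experiments.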

[4] = target: 5-hydroxytryptamine receptor 7 (Rattus norvegicus, UniProt P32305); assay: Displacement of [3H]LSD from rat kidney proximal convoluted tubule 5HT7R expressed in COS7 cells; format: cell-based, COS-7
[5] = target: T3, 5-hydroxytryptamine receptor 1A (Homo sapiens) (UniProt P08908); assay: Displacement of [3H]-8-OH-DPAT from human cloned 5HT1A receptor at 100 nM
T3 sequence (whole entry): T2 sequence (P08908 whole entry)

[6] = target: 5-hydroxytryptamine receptor 7 (Cavia porcellus) (UniProt P50407); assay: Agonist activity at 5HT7 receptor in guinea pig ileum assessed as inhibition of substance P-induced smooth muscle contraction at 1 uM in presence of 3 uM SB-269970; format: functional, tissue-based
Procedure, shortened: (§1)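 Isolated guinea pig ileum was contracted with substance P. Relaxation was scored as percent relaxation of that contraction. Each run included a cocktail of non-5-HT7 receptor antagonists. To test 5-HT7 mediation, relaxation was repeated with the selective 5-HT7 antagonist at 3 μM; reversal was taken as 5-HT7-mediated.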

[7] = target: 5-hydroxytryptamine receptor 7 (Cavia porcellus) (UniProt P50407); assay: Agonist activity at 5HT7 receptor in guinea pig ileum assessed as inhibition of substance P-induced smooth muscle contraction at 0.5 uM; format: functional, tissue-based; procedure, shortened: as §1
[8] = target: T1, 5-hydroxytryptamine receptor 7; assay: Agonist activity at human 5HT7A receptor expressed in human HeLa cells assessed as stimulation of cAMP accumulation; format: functional, cell-based
Procedure, shortened: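 HeLa cells stably expressing human 5-HT7(a) receptor were cultured and seeded into 96-well plates. Cells were exposed to test agent alone, and intracellular cAMP was measured by ELISA.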

[9] = target: T4, Adrenergic receptor alpha-1 (Rattus norvegicus, UniProt P15823+P23944+P43140); assay: Displacement of [3H]prazoin from rat cerebral cortex adrenergic alpha1 receptor; format: tissue-based
T4 sequence (P15823 whole entry): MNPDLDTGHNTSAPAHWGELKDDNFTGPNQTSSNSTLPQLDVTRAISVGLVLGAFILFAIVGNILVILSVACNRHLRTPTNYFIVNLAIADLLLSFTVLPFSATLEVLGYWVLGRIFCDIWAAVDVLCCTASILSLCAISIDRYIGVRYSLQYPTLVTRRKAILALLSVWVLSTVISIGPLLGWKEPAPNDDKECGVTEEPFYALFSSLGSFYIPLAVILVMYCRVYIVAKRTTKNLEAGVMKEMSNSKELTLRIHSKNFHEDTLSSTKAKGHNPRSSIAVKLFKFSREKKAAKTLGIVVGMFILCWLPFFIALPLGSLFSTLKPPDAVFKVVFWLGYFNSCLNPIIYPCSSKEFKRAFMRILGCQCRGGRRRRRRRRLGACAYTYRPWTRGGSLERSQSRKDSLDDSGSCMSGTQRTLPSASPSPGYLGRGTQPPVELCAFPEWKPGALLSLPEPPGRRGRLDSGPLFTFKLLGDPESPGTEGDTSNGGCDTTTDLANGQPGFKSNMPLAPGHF
T4 sequence (P23944 whole entry): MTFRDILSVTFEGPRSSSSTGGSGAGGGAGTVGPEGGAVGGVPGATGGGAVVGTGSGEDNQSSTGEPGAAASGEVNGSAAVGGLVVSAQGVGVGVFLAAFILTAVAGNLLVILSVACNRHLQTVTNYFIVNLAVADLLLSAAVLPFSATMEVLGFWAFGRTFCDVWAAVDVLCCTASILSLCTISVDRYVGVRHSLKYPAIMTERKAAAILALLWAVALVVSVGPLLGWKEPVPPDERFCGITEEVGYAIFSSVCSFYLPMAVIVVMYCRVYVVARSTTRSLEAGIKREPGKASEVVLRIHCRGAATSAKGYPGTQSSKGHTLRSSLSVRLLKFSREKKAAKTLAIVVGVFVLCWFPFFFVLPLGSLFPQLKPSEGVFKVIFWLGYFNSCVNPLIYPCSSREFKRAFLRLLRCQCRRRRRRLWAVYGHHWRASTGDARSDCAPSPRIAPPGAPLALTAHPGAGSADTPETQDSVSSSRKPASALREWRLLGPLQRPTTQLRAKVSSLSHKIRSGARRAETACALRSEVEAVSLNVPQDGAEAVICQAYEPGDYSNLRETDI
T4 sequence (P43140 whole entry): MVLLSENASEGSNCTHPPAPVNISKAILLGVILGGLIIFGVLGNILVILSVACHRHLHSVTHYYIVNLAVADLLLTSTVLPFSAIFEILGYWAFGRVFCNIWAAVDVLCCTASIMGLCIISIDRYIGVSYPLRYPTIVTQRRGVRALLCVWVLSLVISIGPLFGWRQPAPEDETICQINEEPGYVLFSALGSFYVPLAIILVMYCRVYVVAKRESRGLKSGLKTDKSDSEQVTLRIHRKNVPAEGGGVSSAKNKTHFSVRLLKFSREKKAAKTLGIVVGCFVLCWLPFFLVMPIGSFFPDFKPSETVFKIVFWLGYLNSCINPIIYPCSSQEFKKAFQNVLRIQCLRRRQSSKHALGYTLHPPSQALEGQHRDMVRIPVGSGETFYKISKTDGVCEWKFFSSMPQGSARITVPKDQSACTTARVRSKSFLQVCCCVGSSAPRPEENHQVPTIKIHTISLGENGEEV

[10] = target: T1, 5-hydroxytryptamine receptor 7; assay: Antagonist activity at human 5HT7A receptor expressed in human HeLa cells assessed as inhibition of 5-HT-induced cAMP accumulation by ELISA; format: functional, cell-based
Procedure, shortened: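 HeLa cells stably expressing human 5-HT7(a) were seeded in 96-well plates. They were co-treated with 1 μM 5-HT plus test agent. Intracellular cAMP was read by ELISA, and IC50 was taken for inhibition of 5-HT-stimulated cAMP accumulation.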

[11] = target: 5-hydroxytryptamine receptor 7 (Cavia porcellus) (UniProt P50407); assay: Agonist activity at 5HT7 receptor in guinea pig ileum assessed as inhibition of substance P-induced smooth muscle contraction at 1 uM; format: functional, tissue-based; procedure, shortened: as §1
[12] = target: 5-hydroxytryptamine receptor 7 (Cavia porcellus) (UniProt P50407); assay: Agonist activity at 5HT7 receptor in guinea pig ileum assessed as inhibition of substance P-induced smooth muscle contraction at 0.5 uM in presence of 3 uM SB-269970; format: functional, tissue-based; procedure, shortened: as §1
[13] = target: 5-hydroxytryptamine receptor 7 (Cavia porcellus) (UniProt P50407); assay: Agonist activity at 5HT7 receptor in guinea pig ileum assessed as inhibition of substance P-induced smooth muscle contraction at 2 uM in presence of 3 uM SB-269970; format: functional, tissue-based; procedure, shortened: as §1
[14] = target: 5-hydroxytryptamine receptor 7 (Cavia porcellus) (UniProt P50407); assay: Agonist activity at 5HT7 receptor in guinea pig ileum assessed as inhibition of substance P-induced smooth muscle contraction at 2 uM; format: functional, tissue-based; procedure, shortened: as §1

5-hydroxytryptamine receptor 7 (Cavia porcellus), sequence (P50407 whole entry): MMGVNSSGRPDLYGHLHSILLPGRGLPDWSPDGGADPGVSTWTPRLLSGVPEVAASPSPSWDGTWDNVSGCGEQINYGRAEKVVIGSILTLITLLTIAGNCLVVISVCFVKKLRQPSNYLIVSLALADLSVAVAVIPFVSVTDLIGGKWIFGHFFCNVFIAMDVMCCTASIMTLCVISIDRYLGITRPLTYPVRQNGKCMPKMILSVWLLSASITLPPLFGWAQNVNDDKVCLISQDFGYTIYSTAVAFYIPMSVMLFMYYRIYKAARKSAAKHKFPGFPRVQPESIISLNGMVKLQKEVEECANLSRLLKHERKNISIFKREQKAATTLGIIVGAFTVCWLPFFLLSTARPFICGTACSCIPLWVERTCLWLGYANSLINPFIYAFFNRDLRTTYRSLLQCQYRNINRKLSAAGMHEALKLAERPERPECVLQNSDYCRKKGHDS
T1 sequence (P34969 whole entry): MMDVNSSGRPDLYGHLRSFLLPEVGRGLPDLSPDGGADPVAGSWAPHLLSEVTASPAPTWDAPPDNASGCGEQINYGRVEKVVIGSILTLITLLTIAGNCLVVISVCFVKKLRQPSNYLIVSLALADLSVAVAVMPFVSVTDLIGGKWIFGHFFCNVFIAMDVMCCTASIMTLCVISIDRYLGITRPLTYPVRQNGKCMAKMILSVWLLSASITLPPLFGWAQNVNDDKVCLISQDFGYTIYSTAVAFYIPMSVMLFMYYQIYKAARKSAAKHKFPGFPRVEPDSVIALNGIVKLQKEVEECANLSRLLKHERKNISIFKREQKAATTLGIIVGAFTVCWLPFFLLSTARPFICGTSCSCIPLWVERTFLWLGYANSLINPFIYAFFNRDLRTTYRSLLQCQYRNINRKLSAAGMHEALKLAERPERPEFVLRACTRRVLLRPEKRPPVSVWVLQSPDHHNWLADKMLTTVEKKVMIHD
5-hydroxytryptamine receptor 7 (Rattus norvegicus, UniProt P32305), sequence (P32305 whole entry): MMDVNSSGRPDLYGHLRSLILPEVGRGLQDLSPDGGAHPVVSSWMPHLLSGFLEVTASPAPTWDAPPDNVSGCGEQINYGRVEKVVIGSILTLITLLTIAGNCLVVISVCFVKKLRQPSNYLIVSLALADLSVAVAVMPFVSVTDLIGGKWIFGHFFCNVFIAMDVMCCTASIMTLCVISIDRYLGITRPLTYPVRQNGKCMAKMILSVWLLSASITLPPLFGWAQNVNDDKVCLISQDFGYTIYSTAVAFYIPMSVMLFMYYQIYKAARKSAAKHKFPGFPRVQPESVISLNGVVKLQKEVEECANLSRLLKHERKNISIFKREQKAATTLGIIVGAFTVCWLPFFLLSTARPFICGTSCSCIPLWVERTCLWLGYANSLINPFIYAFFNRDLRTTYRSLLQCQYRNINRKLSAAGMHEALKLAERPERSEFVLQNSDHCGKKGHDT

With `Cc1ccccc1-c1cccc(N2CCNCC2)c1` the Ki [1] was 1.4 nM and the Ki [2] was 17.4 nM.

`c1ccc(-c2cccc(N3CCNCC3)c2)cc1` was tested, and the Ki [1] was 25 nM, the Activity [3] was 21% and the Ki [2] was 72.1 nM.

`c1ccc2c(N3CCNCC3)cccc2c1` gave a Ki [4] of 83 nM.

Compound `COc1ccccc1-c1cccc(N2CCNCC2)c1` has a Ki [1] of 8.2 nM.

For `COc1cccc(OC)c1-c1ccccc1N1CCNCC1`, the Ki [1] was 96 nM, the Activity [3] was 10% and the Activity [5] was 21%.

With `Cc1ccc(-c2cccc(N3CCNCC3)c2)cc1C` the Ki [1] was 93 nM, the Activity [3] was 7% and the Activity [5] was 34%.

`Fc1ccc(-c2cccc(N3CCNCC3)c2)cc1` was tested, and the Ki [1] was 109 nM, the Activity [3] was 3% and the Ki [2] was 63.2 nM.

`Cc1ccccc1-c1ccccc1N1CCNCC1` was tested, and the Ki [1] was 6.9 nM.

With `COc1ccc(-c2ccccc2N2CCNCC2)cc1` the Ki [1] was 2.6 nM, the Activity [6] was “inactive” and the Activity [7] was “Active”. For the same compound, the Activity [8] was “inactive”, the Ki [9] was 156 nM and the IC50 [10] was 438 nM. The Activity [11] was “Active”, the Ki [2] was 476 nM and the Activity [12] was “inactive”.

`COc1ccccc1-c1ccccc1N1CCNCC1` was tested, and the Ki [1] was 18.4 nM.

For `O=[N+]([O-])c1ccc(-c2cccc(N3CCNCC3)c2)cc1`, the Ki [1] was 13 nM, the Activity [3] was 8% and the Ki [2] was 31.4 nM.

`O=[N+]([O-])c1ccc(-c2ccccc2N2CCNCC2)cc1` showed a Ki [1] of 7 nM, a Ki [9] of 105 nM and an Activity [5] of 16%.

With `c1ccc(-c2ccccc2N2CCNCC2)nc1` the Ki [1] was 23 nM, the Activity [3] was 11% and the Activity [5] was 23%.

Compound `c1ccc(-c2cccc(N3CCNCC3)c2)nc1` has a Ki [1] of 80 nM, an Activity [3] of 27% and a Ki [2] of 14.9 nM.

In the case of `Fc1ccc(-c2ccccc2N2CCNCC2)cc1`, the Ki [1] is reported as 2.7 nM, the Activity [6] is reported as “inactive” and the Activity [7] is reported as “Active”. The Activity [3] was 14%, the Activity [11] was “Active” and the Activity [5] was 15%. The Activity [12] was “inactive”.

With `Cc1nn(C)c(C)c1-c1cccc2c1CC[C@H](N(C)C)C2` the Activity [6] was “inactive”, the Activity [7] was “inactive” and the Activity [13] was “inactive”. For the same compound, the Activity [11] was “Active” and the Activity [14] was “Active”.

`COc1cccc(OC)c1-c1cccc(N2CCNCC2)c1` gave a Ki [1] of 7.1 nM, an Activity [3] of 3% and a Ki [2] of 149 nM.

With `Cc1ccc(-c2ccccc2N2CCNCC2)cc1C` the Ki [1] was 1.9 nM, the Ki [9] was 165 nM and the Activity [13] was “inactive”. The Activity [11] was “Active”, the Activity [5] was 22% and the Activity [14] was “Active”.

With `c1ccc(-c2ccccc2N2CCNCC2)cc1` the Ki [1] was 1.4 nM, the Activity [6] was “inactive” and the Activity [7] was “Active”. For the same compound, the Activity [8] was “inactive”, the Ki [9] was 59.1 nM and the IC50 [10] was 531 nM. For the same compound, the Activity [11] was “Active”, the Ki [2] was 99 nM and the Activity [12] was “inactive”.

`COc1ccc(-c2cccc(N3CCNCC3)c2)cc1` was tested, and the Ki [1] was over 5000 nM, the Activity [3] was 29% and the Activity [5] was 42%.
